Values after ≈ are worked out from the molar mass of the structure shown.
Key:
Assay type in all cases: functional
Rattus norvegicus [1] = assay: Tested for hypolipidemic activity in male rats, cholesterol was determined in serum at 20 mg/kg
In short: (§1)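 Groups of eight male Wistar rats (200–230 g) dosed orally in PEG 400, either daily for 7 days (killed 24 h after the last dose) or for 4 days with a second dose on day 4 (killed 16 h later). Fasted 16 h. Paired sera pooled, lipoproteins separated by ultracentrifugation (1.006 and 1.040 g/cm³), HDL taken as the infranatant. Cholesterol measured enzymatically; % vs vehicle, mean ± SEM of four pools.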

Rattus norvegicus [2] = assay: Hypolipidemic activity was determined in male rats, and low-density lipoprotein level was determined at 20 mg/kg
In short: (§2)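 Male Wistar rats (200–230 g), eight per group, were dosed orally in PEG 400 at 8 a.m. for 4 days, plus a second dose at 4 p.m. on day 4. Rats were fasted 16 h and killed 16 h after the last dose. Sera from pairs of rats were pooled. LDL (up to 1.040 g/cm³) was separated by ultracentrifugation and the HDL infranatant taken. Cholesterol was measured enzymatically. Results are % versus vehicle control, mean ± SEM of four pools, Student's t test.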

Staphylococcus aureus = assay: Antibacterial activity against Staphylococcus aureus 10B
In short: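 Agar dilution on DST agar with 2-fold drug dilutions. Inoculum of 10⁴ viable S. aureus 10B was taken from liquid-nitrogen stock, thawed 30 min and not subcultured. It was applied by multipoint replicator and incubated overnight at 37 °C. MIC is the lowest concentration inhibiting growth relative to control cultures.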

Rattus norvegicus [3] = assay: Hypolipidemic activity was determined in male rats, and high-density lipoprotein level was determined at 20 mg/kg; in short: as §2
Rattus norvegicus [4] = assay: Hypolipidemic activity was determined in male rats, and high-density lipoprotein level was determined at 50 mg/kg; in short: as §2
Rattus norvegicus [5] = assay: Tested for hypolipidemic activity in male rats, cholesterol was determined in serum at 50 mg/kg; in short: as §1
Rattus norvegicus [6] = assay: Hypolipidemic activity was determined in male rats, and low-density lipoprotein level was determined at 50 mg/kg; in short: as §2

Structure (SMILES)	Activity (Rattus norvegicus [1]) [%]	Activity (Rattus norvegicus [2]) [%]	MIC (Staphylococcus aureus) [µg/mL]	Activity (Rattus norvegicus [3]) [%]	Activity (Rattus norvegicus [4]) [%]	Activity (Rattus norvegicus [5]) [%]	Activity (Rattus norvegicus [6]) [%]
COC1/C=C/OC2(C)Oc3c(C)c(O)c4c(O)c(c(N5CCC(O)CC5)c(O)c4c3C2=O)NC(=O)/C(C)=C\C=C\C(C)C(O)C(C)C(O)C(C)C(OC(C)=O)C1C (stereo not drawn)	0	13	< 0.1	-3	–	–	–
COC1/C=C/OC2(C)Oc3c(C)c(O)c4c(O)c(c(N5CCC(C)CC5)c(O)c4c3C2=O)NC(=O)/C(C)=C\C=C\C(C)C(O)C(C)C(O)C(C)C(OC(C)=O)C1C (stereo not drawn)	-23	23	< 0.1	-30	–	–	–
COC1/C=C/OC2(C)Oc3c(C)c(O)c4c(O)c(c(N5CCC(=O)CC5)c(O)c4c3C2=O)NC(=O)/C(C)=C\C=C\C(C)C(O)C(C)C(O)C(C)C(OC(C)=O)C1C (stereo not drawn)	1	53	< 0.1	-9	–	–	–
Cc1cc(C)c(CN2CCN(C3=CC(=O)c4ccccc4C3=O)CC2)c(C)c1	–	–	> 128	–	6	-1	18
COC1/C=C/OC2(C)Oc3c(C)c(O)c4c(O)c(c(O)c(O)c4c3C2=O)NC(=O)/C(C)=C\C=C\C(C)C(O)C(C)C(O)C(C)C(OC(C)=O)C1C (stereo not drawn)	–	–	0.1 (≈ 0.14 µM)	–	15	4	41
COC1/C=C/OC2(C)Oc3c(C)c(O)c4c(O)c(c5nc6cc(C)ccc6nc5c4c3C2=O)NC(=O)/C(C)=C\C=C\C(C)C(O)C(C)C(O)C(C)C(OC(C)=O)C1C (stereo not drawn)	–	–	< 0.008	–	–	-14	-21
COC1/C=C/OC2(C)Oc3c(C)c(O)c4c(O)c(c(C=NN5CCN6CCCCC6C5)c(O)c4c3C2=O)NC(=O)/C(C)=C\C=C\C(C)C(O)C(C)C(O)C(C)C(OC(C)=O)C1C (stereo not drawn)	–	–	0.005 (≈ 0.00579 µM)	–	-53	-49	-27
COC1/C=C/OC2(C)Oc3c(C)c(O)c4c(O)c(c(N5CCN(Cc6ccccc6)CC5)c(O)c4c3C2=O)NC(=O)/C(C)=C\C=C\C(C)C(O)C(C)C(O)C(C)C(OC(C)=O)C1C (stereo not drawn)	–	–	0.004 (≈ 0.00459 µM)	–	-36	-29	-56
COC1/C=C/OC2(C)Oc3c(C)c(O)c4c(O)c(c(N5CCC(Cc6ccccc6)CC5)c(O)c4c3C2=O)NC(=O)/C(C)=C\C=C\C(C)C(O)C(C)C(O)C(C)C(OC(C)=O)C1C (stereo not drawn)	-53	-66	0.04 (≈ 0.0459 µM)	-51	–	–	–
COC1/C=C/OC2(C)Oc3c(C)c(O)c4c(O)c(c(C=O)c(O)c4c3C2=O)NC(=O)/C(C)=C\C=C\C(C)C(O)C(C)C(O)C(C)C(OC(C)=O)C1C (stereo not drawn)	–	–	0.01 (≈ 0.0138 µM)	–	-14	-5	19
COC1/C=C/OC2(C)Oc3c(C)c(O)c4c(O)c(c(C=NN5CCN(Cc6c(C)cc(C)cc6C)CC5)c(O)c4c3C2=O)NC(=O)/C(C)=C\C=C\C(C)C(O)C(C)C(O)C(C)C(OC(C)=O)C1C (stereo not drawn)	–	–	0.05 (≈ 0.0531 µM)	–	-79	-81	-39
CCC1CCC2CN(N=Cc3c4c(O)c5c(O)c(C)c6c(c5c3O)C(=O)C(C)(O/C=C/C(OC)C(C)C(OC(C)=O)C(C)C(O)C(C)C(O)C(C)/C=C/C=C(/C)C(=O)N4)O6)CCN2C1 (stereo not drawn)	–	–	0.005 (≈ 0.00561 µM)	–	-69	-62	-31
COC1/C=C/OC2(C)Oc3c(C)c(O)c4c(O)c(c(N5CCC(C6CCCC6)CC5)c(O)c4c3C2=O)NC(=O)/C(C)=C\C=C\C(C)C(O)C(C)C(O)C(C)C(OC(C)=O)C1C (stereo not drawn)	-42	-41	< 0.1	-40	–	–	–
COC1/C=C/OC2(C)Oc3c(C)c(O)c4c(O)c(c(N5CCC(C(C)C)CC5)c(O)c4c3C2=O)NC(=O)/C(C)=C\C=C\C(C)C(O)C(C)C(O)C(C)C(OC(C)=O)C1C (stereo not drawn)	-61	-54	< 0.1	-61	–	–	–
COC1/C=C/OC2(C)Oc3c(C)c(O)c4c(=O)c(c5oc6cc(C)ccc6nc-5c4c3C2=O)NC(=O)/C(C)=C\C=C\C(C)C(O)C(C)C(O)C(C)C(OC(C)=O)C1C (stereo not drawn)	–	–	0.001 (≈ 0.00125 µM)	–	-21	-14	-21
COC1/C=C/OC2(C)Oc3c(C)c(O)c4c(O)c(c(C=NN5CCN(Cc6cccc7ccccc67)CC5)c(O)c4c3C2=O)NC(=O)/C(C)=C\C=C\C(C)C(O)C(C)C(O)C(C)C(OC(C)=O)C1C (stereo not drawn)	–	–	0.02 (≈ 0.0211 µM)	–	-75	-69	-35

Reference: ChEMBL document CHEMBL1125042, “Hypolipidemic activity of rifamycin derivatives” (J Med Chem, 1990)
